One test has as its system SW1573. Kind of test: Antiproliferative activity against human SW1573 cells after 48 hrs by SRB assay. The class given is functional. The settings on record: SW1573, 48 h. The method in brief:
(§1)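 Human solid tumor lines and three immortalized nontumor lines in culture, exposed to the test agent. Read-out is growth inhibition, reported as GI50 (μM).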
(In general: Sulforhodamine B stains cellular protein and so reports cell mass.)

For a further test, the system named is HBL-100. Kind of test: Antiproliferative activity against human HBL100 cells after 48 hrs by SRB assay. The following applies: HBL-100, 48 h. Type of test: functional. The method in brief: as §1

For `C#CC(O/C=C/C(=O)OC)c1ccccc1` (stereo not drawn), the figures for the GI50 in the test on SW1573 and in the test on HBL-100 were 31000 nM and 26000 nM, respectively.

Turning to `CCOC(=O)C#CC(C[C@@H](C)CCC=C(C)C)O/C=C/C(=O)OCC` (stereo partly drawn), the 50% growth inhibitory concentration (GI50) in the test with SW1573 and in the test with HBL-100 was 2600 nM throughout.

As to `COC(=O)C#CC(O/C=C/C(=O)OC)C(C)C` (stereo not drawn), the values for the 50% growth inhibitory concentration (GI50) in the test on SW1573 and with HBL-100 were 750 nM and 450 nM, respectively.

Consider `CCCCCCC(C#CC(=O)OC)O/C=C/C(=O)OC` (stereo not drawn), for which the GI50 was 3300 nM with SW1573 and 2500 nM in the test with HBL-100.

As to `CC1CCC(C(C)C)C(OC(=O)C#CC(O/C=C/C(=O)OC2CC(C)CCC2C(C)C)C(C)C)C1` (stereo not drawn), the 50% growth inhibitory concentration (GI50) in the test with SW1573 and in the test with HBL-100 was above 100000 nM each time.

Take `COC(=O)C#CC(C[C@@H](C)CCC=C(C)C)O/C=C/C(=O)OC` (stereo partly drawn): the GI50 with SW1573 came to 2200 nM; with HBL-100 it was 3100 nM.

On to `CC(C)C(C#CC(=O)OC(C)(C)C)O/C=C/C(=O)OC(C)(C)C` (stereo not drawn), for which the GI50 with SW1573 is 4800 nM; with HBL-100 it was 3000 nM.

As to `COC(=O)C#CC(O/C=C/C(=O)OC)C1CCCCC1` (stereo not drawn), the GI50 in the test with SW1573 was 2100 nM; in the test with HBL-100, 2500 nM.

For `CCOC(=O)C#CC(O/C=C/C(=O)OCC)C(C)C` (stereo not drawn), the concentration for 50% growth inhibition (GI50) in the test with SW1573 turned out to be 2800 nM; in the test with HBL-100, 3000 nM.

For the compound `COC(=O)C#CC(CC(C)C)O/C=C/C(=O)OC` (stereo not drawn), the 50% growth inhibitory concentration (GI50) in the test with SW1573 turned out to be 380 nM; in the test on HBL-100, 330 nM.

On to `C#CCO/C=C/C(=O)OC`, for which the GI50 with SW1573 and in the test with HBL-100 was above 100000 nM in each case.

For `CCC(C#CC(=O)OC)O/C=C/C(=O)OC` (stereo not drawn), the 50% growth inhibitory concentration (GI50) in the test with SW1573 came out at 540 nM; in the test with HBL-100, 320 nM.

Regarding `COC(=O)/C=C/OC(C#CC(=O)O)C(C)(C)C` (stereo not drawn), the GI50 in the test on SW1573 and with HBL-100 was above 100000 nM in each case.

On to `COC(=O)C#CC(O/C=C/C(=O)OC)C(C)(C)C` (stereo not drawn), for which the concentration for 50% growth inhibition (GI50) in the test with SW1573 was 3000 nM; in the test with HBL-100, 1800 nM.

For orientation: GI50 means the concentration giving 50% growth inhibition.

The record behind these values is ChEMBL document CHEMBL1157743, “Mitotic arrest induced by a novel family of DNA topoisomerase II inhibitors” (J Med Chem, 2010).
